# Measurements: ChEMBL document CHEMBL1146219, “Synthesis and evaluation of novel radioiodinated benzamides for malignant melanoma” (J Med Chem, 2007)
# How the values were obtained:
# Conditions in all cases: in vivo
# Brain [1] = test: Biodistribution in brain of B16F0 tumor bearing C57BL/6J mouse at 0.37-0.74 MBq, iv after 24 hrs in presence of haloperidol; format: ADME, organism-based
# Blood [2] = test: Biodistribution in blood of B16F0 tumor bearing C57BL/6J mouse at 0.37-0.74 MBq, iv after 48 hrs; format: ADME, organism-based
# Method in brief: (§1)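 Female C57BL/6J mice (15-18 g) were given B16F0 cells subcutaneously in the left flank (0.1 mL of 3 × 10⁶ viable cells/mL in Ca²⁺/Mg²⁺-free PBS) at 6-7 weeks and used after ten days. [¹²³I]benzamide (0.37-0.74 MBq, 100 µL, saline) was injected via the tail vein. Groups of n = 5 were killed by CO₂ and cervical dislocation. Organs were weighed and γ-counted, and the carcass was counted too.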
# Heart [3] = test: (§2) Biodistribution in heart of B16F0 tumor bearing C57BL/6J mouse at 0.37-0.74 MBq, iv after 6 hrs; format: ADME, organism-based; method in brief: as §1
# Kidney [4] = test: Biodistribution in kidney of B16F0 tumor bearing C57BL/6J mouse at 0.37-0.74 MBq, iv after 48 hrs; format: ADME, organism-based; method in brief: as §1
# Heart [5] = test: Biodistribution in heart of B16F0 tumor bearing C57BL/6J mouse at 0.37-0.74 MBq, iv after 1 hr; format: ADME, organism-based; method in brief: as §1
# Brain [6] = test: Biodistribution in brain of B16F0 tumor bearing C57BL/6J mouse at 0.37-0.74 MBq, iv after 6 hrs; format: ADME, organism-based; method in brief: as §1
# Brain [7] = test: Biodistribution in brain of B16F0 tumor bearing C57BL/6J mouse at 0.37-0.74 MBq, iv after 72 hrs; format: ADME, organism-based; method in brief: as §1
# Liver [8] = test: Biodistribution in liver of B16F0 tumor bearing C57BL/6J mouse at 0.37-0.74 MBq, iv after 24 hrs; format: ADME, organism-based; method in brief: as §1
# Liver [9] = test: Biodistribution in liver of B16F0 tumor bearing C57BL/6J mouse at 0.37-0.74 MBq, iv after 1 hr; format: ADME, organism-based; method in brief: as §1
# Lung [10] = test: Biodistribution in lung of B16F0 tumor bearing C57BL/6J mouse at 0.37-0.74 MBq, iv after 1 hr; format: ADME, organism-based; method in brief: as §1
# Brain [11] = test: Biodistribution in brain of B16F0 tumor bearing C57BL/6J mouse at 0.37-0.74 MBq, iv after 1 hr in presence of haloperidol; format: ADME, organism-based
# Heart [12] = test: Biodistribution in heart of B16F0 tumor bearing C57BL/6J mouse at 0.37-0.74 MBq, iv after 72 hrs; format: ADME, organism-based; method in brief: as §1
# Blood [13] = test: Biodistribution in blood of B16F0 tumor bearing C57BL/6J mouse at 0.37-0.74 MBq, iv after 1 hr in presence of haloperidol; format: ADME, organism-based
# Kidney [14] = test: Biodistribution in kidney of B16F0 tumor bearing C57BL/6J mouse at 0.37-0.74 MBq, iv after 1 hr; format: ADME, organism-based; method in brief: as §1
# Liver [15] = test: Biodistribution in liver of B16F0 tumor bearing C57BL/6J mouse at 0.37-0.74 MBq, iv after 72 hrs; format: ADME, organism-based; method in brief: as §1
# Kidney [16] = test: Biodistribution in kidney of B16F0 tumor bearing C57BL/6J mouse at 0.37-0.74 MBq, iv after 6 hrs; format: ADME, organism-based; method in brief: as §1
# Kidney [17] = test: Biodistribution in kidney of B16F0 tumor bearing C57BL/6J mouse at 0.37-0.74 MBq, iv after 24 hrs; format: ADME, organism-based; method in brief: as §1
# Kidney [18] = test: Biodistribution in kidney of B16F0 tumor bearing C57BL/6J mouse at 0.37-0.74 MBq, iv after 72 hrs; format: ADME, organism-based; method in brief: as §1
# Kidney [19] = test: Biodistribution in kidney of B16F0 tumor bearing C57BL/6J mouse at 0.37-0.74 MBq, iv after 24 hrs in presence of haloperidol; format: ADME, organism-based
# Method in brief: (§3)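 Haloperidol blocking in B16F0-bearing C57BL/6J mice: 1 mg/kg haloperidol was given iv 5 min before the iv [¹²³I]benzamide (0.37-0.74 MBq). Groups of n = 5 were killed at 1 or 24 h. Tissues were weighed and γ-counted as in the biodistribution study and compared with untreated controls by one-way ANOVA, with p < 0.01 taken as significant.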
# Heart [20] = test: as §2; format: ADME, organism-based; method in brief: as §1; remark: listed apart in the source
# Heart [21] = test: Biodistribution in heart of B16F0 tumor bearing C57BL/6J mouse at 0.37-0.74 MBq, iv after 24 hrs; format: ADME, organism-based; method in brief: as §1
# Heart [22] = test: Biodistribution in heart of B16F0 tumor bearing C57BL/6J mouse at 0.37-0.74 MBq, iv after 48 hrs; format: ADME, organism-based; method in brief: as §1
# [23] = Biodistribution in melanoma of B16F0 tumor bearing C57BL/6J mouse at 0.37-0.74 MBq, iv after 1 hr; format: ADME, organism-based, B16-F0; method in brief: as §1
# Kidney [24] = test: Biodistribution in kidney of B16F0 tumor bearing C57BL/6J mouse at 0.37-0.74 MBq, iv after 3 hrs; format: ADME, organism-based; method in brief: as §1
# [25] = Biodistribution in eye of B16F0 tumor bearing C57BL/6J mouse at 0.37-0.74 MBq, iv after 24 hrs in presence of haloperidol; format: ADME, organism-based; method in brief: as §3
# Liver [26] = test: Biodistribution in liver of B16F0 tumor bearing C57BL/6J mouse at 0.37-0.74 MBq, iv after 24 hrs in presence of haloperidol; format: ADME, organism-based; method in brief: as §3
# Brain [27] = test: Biodistribution in brain of B16F0 tumor bearing C57BL/6J mouse at 0.37-0.74 MBq, iv after 24 hrs; format: ADME, organism-based; method in brief: as §1
# [28] = Biodistribution in eye of B16F0 tumor bearing C57BL/6J mouse at 0.37-0.74 MBq, iv after 1 hr in presence of haloperidol; format: ADME, organism-based; method in brief: as §3
# [29] = Biodistribution in tumor of B16F0 tumor bearing C57BL/6J mouse at 0.37-0.74 MBq, iv after 24 hrs in presence of haloperidol; format: ADME, organism-based, B16-F0
# Method in brief: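 B16F0 tumor-bearing C57BL/6J mice, groups of n = 5, given haloperidol 1 mg/kg i.v. 5 min before the i.v. [¹²³I]tracer (0.37-0.74 MBq). Killed at 1 or 24 h. Tissues γ-counted as for biodistribution and compared with untreated controls by one-way ANOVA, significance p < 0.01.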
# Liver [30] = test: Biodistribution in liver of B16F0 tumor bearing C57BL/6J mouse at 0.37-0.74 MBq, iv after 48 hrs; format: ADME, organism-based; method in brief: as §1
# Blood [31] = test: Biodistribution in blood of B16F0 tumor bearing C57BL/6J mouse at 0.37-0.74 MBq, iv after 24 hrs in presence of haloperidol; format: ADME, organism-based
# Blood [32] = test: Biodistribution in blood of B16F0 tumor bearing C57BL/6J mouse at 0.37-0.74 MBq, iv after 6 hrs; format: ADME, organism-based; method in brief: as §1
# Lung [33] = test: Biodistribution in lung of B16F0 tumor bearing C57BL/6J mouse at 0.37-0.74 MBq, iv after 6 hrs; format: ADME, organism-based; method in brief: as §1
# Liver [34] = test: Biodistribution in liver of B16F0 tumor bearing C57BL/6J mouse at 0.37-0.74 MBq, iv after 6 hrs; format: ADME, organism-based; method in brief: as §1
# Brain [35] = test: Biodistribution in brain of B16F0 tumor bearing C57BL/6J mouse at 0.37-0.74 MBq, iv after 3 hrs; format: ADME, organism-based; method in brief: as §1
# Blood [36] = test: Biodistribution in blood of B16F0 tumor bearing C57BL/6J mouse at 0.37-0.74 MBq, iv after 3 hrs; format: ADME, organism-based; method in brief: as §1
# Lung [37] = test: Biodistribution in lung of B16F0 tumor bearing C57BL/6J mouse at 0.37-0.74 MBq, iv after 24 hrs in presence of haloperidol; format: ADME, organism-based; method in brief: as §3
smiles,measurement,setting,value
CCCCN(C)CCCCNC(=O)c1cc([123I])c(NC(C)=O)cc1OC,Drug uptake,Brain [1],0.002 % ID/g
same,Drug uptake,Blood [2],0.04 % ID/g
same,Drug uptake,Heart [3],0.54 % ID/g
same,Drug uptake,Kidney [4],0.07 % ID/g
same,Drug uptake,Heart [5],0.98 % ID/g
same,Drug uptake,Brain [6],0.03 % ID/g
same,Drug uptake,Brain [7],0.01 % ID/g
same,Drug uptake,Liver [8],0.47 % ID/g
same,Drug uptake,Liver [9],16.8 % ID/g
same,Drug uptake,Lung [10],1.9 % ID/g
same,Drug uptake,Brain [11],0.06 % ID/g
same,Drug uptake,Heart [12],0.06 % ID/g
same,Drug uptake,Blood [13],1.15 % ID/g
same,Drug uptake,Kidney [14],21.6 % ID/g
same,Drug uptake,Liver [15],0.25 % ID/g
same,Drug uptake,Kidney [16],1.2 % ID/g
same,Drug uptake,Kidney [17],0.12 % ID/g
same,Drug uptake,Kidney [18],0.1 % ID/g
same,Drug uptake,Kidney [19],0.03 % ID/g
same,Drug uptake,Heart [20],0.75 % ID/g
same,Drug uptake,Heart [21],0.12 % ID/g
same,Drug uptake,Heart [22],0.13 % ID/g
same,Drug uptake,[23],5.6 % ID/g
same,Drug uptake,Kidney [24],3.9 % ID/g
same,Drug uptake,[25],18.7 % ID/g
same,Drug uptake,Liver [26],0.3 % ID/g
same,Drug uptake,Brain [27],0.01 % ID/g
same,Drug uptake,[28],16.9 % ID/g
same,Drug uptake,[29],4.5 % ID/g
same,Drug uptake,Liver [30],0.38 % ID/g
same,Drug uptake,Blood [31],0.02 % ID/g
same,Drug uptake,Blood [32],0.71 % ID/g
same,Drug uptake,Lung [33],0.56 % ID/g
same,Drug uptake,Liver [34],1.8 % ID/g
same,Drug uptake,Brain [35],0.04 % ID/g
same,Drug uptake,Blood [36],0.95 % ID/g
same,Drug uptake,Lung [37],0.02 % ID/g
